DNMT1 inh = inhibitors of human DNMT1. inhibition (reported as % activation of signal), % at 10 µM. DNMT1 molecular beacon, Hinp1I cleavage, fluorescence. 360,000 compounds, 0.83% hits; in the data active = inhibition above about 50%
Scp-1 inhibitor = blocks human Scp-1 phosphatase activity | Q9GZU7 | Recombinant Scp1, phosphopeptide, malachite green phosphate absorbance | inhibition, % at 20 µM | 340,000 compounds, 0.88% hits | AID 493091;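 active = inhibition above about 50% at 20 µM, limit read from the data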
Target sequence (Q9GZU7 76-261 limits assumed): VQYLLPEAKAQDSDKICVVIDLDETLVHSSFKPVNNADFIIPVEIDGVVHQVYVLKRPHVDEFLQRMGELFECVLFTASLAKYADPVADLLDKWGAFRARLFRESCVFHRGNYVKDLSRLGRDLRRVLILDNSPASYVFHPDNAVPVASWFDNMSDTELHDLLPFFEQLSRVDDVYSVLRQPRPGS
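Material: truncated SCP-1 phosphatase (76-261aa) / Buffer or medium: 50 mM Tris acetate pH 5.5, 0.005% Tween-20, 10 mM MgCl2 / Compound dosing: one concentration, 20 µM, with 1.0% DMSO / Incubation: 45 min room-temperature reaction, 5 min colour, 30 min stabiliser / Detection: colorimetric free-phosphate detection, absorbance 630 nm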
LMPTP block = blocks human LMPTP phosphatase; 360,000 compounds, 0.22% hits; AID 651560; inhibition, % at 20 µM; recombinant LMPTP-A, OMFP fluorogenic substrate, fluorescence intensity;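 active = compounds that cut the enzyme signal by at least half of the control window in the single-dose screen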
Target sequence (P24666 whole entry, looked up): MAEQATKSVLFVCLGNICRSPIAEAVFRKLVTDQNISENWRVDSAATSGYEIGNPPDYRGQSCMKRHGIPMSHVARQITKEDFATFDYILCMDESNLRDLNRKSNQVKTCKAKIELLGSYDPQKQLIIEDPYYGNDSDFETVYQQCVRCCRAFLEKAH
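test system = LMPTP-A | amount = 0.625 nM LMPTP-A final | reagent = fluorogenic phosphatase substrate OMFP at 400 µM final | incubation = 50 min at room temperature | benchmarks = no-enzyme low control, uninhibited high control | medium = Bis-Tris pH 6.0, DTT, detergent | signal = fluorescence intensity of OMFP turnover product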
SUMO1-SIM PPI = SUMO1-SIM interaction modulation; P63165; SUMO1 binding to a labelled peptide, TR-FRET, 1 h; inhibition, % at 20 µM; 360,000 compounds, 0.33% hits; in the data active = inhibition above about 37%
Target sequence (P63165 whole entry, looked up): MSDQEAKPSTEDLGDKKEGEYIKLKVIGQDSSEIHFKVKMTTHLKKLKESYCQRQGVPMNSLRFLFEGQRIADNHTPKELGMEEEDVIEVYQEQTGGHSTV
STEP block = STEP (human) phosphatase inhibition. 360,000 compounds, 0.25% hits. recombinant STEP, OMFP fluorogenic substrate, fluorescence. inhibition, % at 20 µM. AID 588621;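 active = inhibition at 20 µM, scaled per plate between control wells, above about 37%, limit read from the data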
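Material: STEP (striatal-enriched tyrosine phosphatase) enzyme, cell-free; Compound dosing: 20 µM single dose in 1% DMSO; Technique: fluorescence read at 480 nm ex / 540 nm em; Times: reaction 20 min, ambient temperature; Medium: 50 mM Bis-Tris pH 6.0 with 2.5 mM DTT and 0.005% Tween 20; Also added: OMFP at 25 µM.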
Beacon interf DR = shows spectral interference in the DNMT1 beacon assay | shares compounds with DNMT1 inh | molecular beacon fluorescence, spectral interference counter-screen | 200 tested, under 10 active | IC50, µM; call rule not given here
DNMT1 inh conf = DNMT1 inhibition confirmation, single concentration | shares compounds with DNMT1 inh | DNMT1 molecular beacon HinP1I cleavage, fluorescence | inhibition, % at 10 µM | 2,300 compounds, 8% hits;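 active = average inhibition of at least 30% in the single-concentration confirmation test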
DNMT1 interf = shows spectral interference in the DNMT1 beacon assay; shares compounds with DNMT1 inh; DNMT1 molecular beacon spectral interference counterscreen, fluorescence 485/520; activation (fluorescence interference), % at 10 µM; 2,300 compounds, 1% hits; AID 602387;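 active = activation of at least 30% at 10 µM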;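 note: DNMT1 catalytic domain with a HinP1I cleavage step and a FAM/dabcyl DNA beacon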
A number is an active result; – = inactive; · = no result given. The list is not random: actives were taken first. Their share in the collection is about 1.8%.

SMILES	DNMT1 inh	Scp-1 inhibitor	LMPTP block	SUMO1-SIM PPI	STEP block	DNMT1 inh conf	DNMT1 interf	others
Cc1cnn(-c2cc(N/N=C/c3ccc(F)cc3)ncn2)c1	60	–	–	–	–	–	–
CCc1c(O)cc(=O)n(-c2ccccc2)c1-c1ccccc1	58	–	–	–	–	–	–
CC(C)OCCCNC(=O)CN1C(=O)CSc2ccc(S(=O)(=O)N3CCCCC3)cc21	68.6	–	–	–	–	–	–
CN(CC1CCCO1)S(=O)(=O)c1ccc(C(=O)Nc2nc3cc4c(cc3s2)OCO4)cc1 (configuration not stated)	64	–	–	–	–	–	–
COc1cc(/C=C/C=C2/CC/C(=C/C=C/c3ccc(O)c(OC)c3)C2=O)ccc1O	90.3	–	–	–	–	–	–	Beacon interf DR=–
NC(=N\N=Cc1ccccc1)/C(N)=N/N=Cc1ccccc1	–	–	–	–	–	·	·
CCN(CC(=O)Nc1ccccc1C(F)(F)F)C(=O)CCc1nc2sc3c(c2c(=O)[nH]1)CCCC3	–	–	–	–	–	·	·
C[C@H](CO)N1C[C@H](C)[C@@H](CN(C)Cc2ccc(C(=O)O)cc2)Oc2ccc(NS(C)(=O)=O)cc2C1=O	–	–	–	–	–	·	·
Cn1cnc(C(=O)NCc2ccc(CNC(=O)OC(C)(C)C)cc2)c1C(=O)NCc1ccc(CNC(=O)OC(C)(C)C)cc1	–	–	–	–	–	·	·
O=Cc1cn(-c2ccccc2)nc1-c1cc2c(ccc3ccccc32)oc1=O	53	–	–	–	–	–	–
O=[N+]([O-])c1ccc(C(=S)N2CCC(Cc3ccccc3)CC2)cc1	–	–	–	–	–	·	·
O=C(C[C@H]1C/C=C\CC[C@@H](Cc2ccc(F)cc2)C(=O)O[C@@H](c2ccccc2)CNC1=O)N[C@H](CO)Cc1ccccc1	–	–	–	–	–	·	·
CN1/C(=C\C(=O)c2cccc([N+](=O)[O-])c2)Sc2ccccc21	52	–	–	–	–	–	–
CC(C)(C)[C@H]1CCC(=O)N([C@H](CN=[N+]=[N-])Cc2ccccc2)CC1	–	–	–	–	–	·	·
Cc1ccc(-n2cccc2/C=C2/C(=N)N3C(=NC2=O)SN=C3S(C)(=O)=O)cc1	76	–	–	–	–	–	–
COc1ccc(C(=O)Nc2cc(-c3nn4c(C)nnc4s3)ccc2C)cc1	–	–	–	–	–	·	·
Cc1cn([C@H]2C[C@H](O)[C@@H](/C=C/C(=O)NCc3ccc(N(C)C)cc3)O2)c(=O)[nH]c1=O	–	·	–	–	–	·	·
c1cc(N2CCCCC2)nc(N2CCCCC2)n1	–	–	–	–	–	·	·
CCN(CC)CCn1c2ccccc2c2cnc(N)c(C#N)c21	61	–	–	–	–	38	–	Beacon interf DR=–
O=C(O)c1cccc(-n2cccc2/C=C/[N+](=O)[O-])c1	89	85	–	68	–	–	–
N#CC(C(=O)Nc1ccc(Cl)c(Cl)c1)=C1Nc2ccccc2N1	65	–	–	–	–	–	–
CS(=O)(=O)N1CCCC(C(=O)Nc2ccc(F)c(F)c2)C1 (configuration not stated)	–	–	–	–	–	·	·
N=C1C(c2nc(-c3ccc(Br)cc3)cs2)=C(O)CN1NC(=O)c1ccc([N+](=O)[O-])cc1	56	–	–	–	–	–	–
O=[N+]([O-])c1ccc(N/N=C/C=C/c2ccco2)cc1	–	–	–	–	–	·	·
CCCCC(Br)C(=O)Nc1ccc(S(=O)(=O)Nc2cc(C)nc(C)n2)cc1 (configuration not stated)	–	–	–	–	–	·	·
SMILES	DNMT1 inh	Scp-1 inhibitor	LMPTP block	SUMO1-SIM PPI	STEP block	DNMT1 inh conf	DNMT1 interf	others
O=C(CCN1C(=O)/C(=C/c2cccc(Br)c2)SC1=S)NNC(=O)c1cccnc1	71	–	–	–	–	–	–
O=C(CCC(=O)OCc1ccc([N+](=O)[O-])cc1Cl)Nc1ccccc1	–	–	–	–	–	·	·
Cc1ccc(-c2cc(C(=O)Nc3ccc(S(=O)(=O)N4CC(C)OC(C)C4)cc3)[nH]n2)c(O)c1 (configuration not stated)	123.8	–	–	–	–	–	–
Cc1ccc(OCC(=O)NNC(=O)CSc2ncnc3sc(C)c(C)c23)cc1	53.9	–	–	–	–	–	–
O=C(CC[C@H]1O[C@@H](n2ccc(=O)[nH]c2=O)[C@H](O)[C@@H]1O)N1CCN(Cc2cccc3ccccc23)CC1	85	·	–	–	–	–	–
O=[N+]([O-])c1ccc(-c2cn(-c3ccc(Cl)cc3)cn2)cc1	54	·	–	75	–	–	–
O=C(C[C@H]1C[C@H](C(=O)N2CCCCC2)[C@@]2(CCc3ccccc3)c3[nH]c4ccc(Cl)cc4c3CCN2C1=O)NCCC1=CCCCC1	61	–	–	–	–	–	–
O=C(O)c1cccc2c1C(=O)c1ccccc1C2=O	–	–	–	–	–	·	·
Cc1cc(C)cc(C(=O)OCC(=O)NCc2ccco2)c1	–	–	–	–	–	·	·
COc1cc(/C=C2\SC(=O)N(Cc3ccc(Cl)cc3)C2=O)cc([N+](=O)[O-])c1O	89	59	51	105	65	–	–	Beacon interf DR=–
CC1CCN(C(=O)COC(=O)C2CCN(S(=O)(=O)c3ccc(Cl)c(C(F)(F)F)c3)CC2)CC1	–	–	–	–	–	·	·
COCCNc1nc(Nc2ccc(F)cc2)c2sccc2n1	–	·	–	–	–	·	·
Cc1csc2ncc(C(=O)N3CCc4ccccc43)c(=O)n12	–	–	–	–	–	·	·
CC(NS(=O)(=O)c1ccc2c(c1)CC(C)N2C(=O)C1CC1)c1ccccc1 (configuration not stated)	–	–	–	–	–	·	·
CCOC(=O)N1CCc2cc(OC)c(OC)c3c2c1cc1cc(OC)c(OC)cc13	–	–	–	–	–	·	·
Nc1ccc(N(c2ccccc2)c2ccc(N)cc2)cc1	61.8	–	–	–	–	–	–
CC(=O)c1ccc(OC2(C)CCN(Cc3cc4ccccc4[nH]3)C2)cc1 (configuration not stated)	91	·	–	–	–	–	–
COc1ccc(S(=O)(=O)NCc2ccncc2)cc1OC	–	–	–	–	–	·	·
O=C(/C=C/c1ccc([N+](=O)[O-])cc1)/C=C/c1ccco1	91.3	·	–	–	–	–	–
CCC1S/C(=N/S(=O)(=O)c2ccc(N)cc2)NC1=O (configuration not stated)	66	–	–	–	–	–	–

High-throughput results as filed in PubChem BioAssay.
